# Source: PubChem BioAssay
# Sampled rows, rich in hits. Any-hit rate of the full collection: about 3.5%.
# PGC1a acetyl inh = modulators of PGC1a acetylation; U2OS PGC1a acetylation, AlphaScreen anti-acetyl-lysine; with virally co-expressed GCN5 acetyltransferase; inhibition, % at 15.6 µM; AID 651687; 350,000 tested, 0.17% active;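 active = every replicate shows inhibition of at least 40%; inconclusive = mean inhibition at least 40% but some replicate below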
# ERAP1 inh = ERAP1 (human) enzyme inhibition. 340,000 tested, 0.15% active. AID 652197. Q9NZ08. inhibition, % at 10.7 µM. recombinant ERAP1, Leu-AMC fluorescence, 60 min;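 active = mean replicate inhibition of at least 30%, or all replicates individually reaching that 30% level; inactive = mean below 30% and not every replicate reaching it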
# HIV Env fusion = blocks HIV Env-driven cell-cell fusion. AID 651610. inhibition, % at 12.3 µM. 360,000 tested, 1.1% active. HeLa-JRFL Env/CEM21 cell fusion, luciferase;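 active = mean replicate inhibition score of at least 50 and every replicate individually at or above 50; inconclusive = only one of the two criteria met; inactive = mean below 50 and not all replicates reaching 50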
# rRNA inh HTS = inhibits bacterial ribosomal RNA function over humanized ribosomes; E. coli WT GFP vs humanized-ribosome RFP mutants, fluorescence, 24 h; hits give low values; DMSO median 0, no signal -100; GFP signal change (wild-type ribosome), % (concentration not given with the values); 350,000 tested, 1.6% active;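 active = significant combined selectivity score with lowered wild-type GFP, culture density cut under 30%, mutant RFP and density less affected; inactive = any of these conditions unmet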
# Cneo AK release = Cryptococcus neoformans lysis via adenylate kinase release; C. neoformans lysis, adenylate kinase release luminescence, 4 h; normalised: neutral wells 0, clomiphene wells 100; 360,000 tested, 0.2% active; lysis activity, % at 15 µM;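 active = mean lysis activity across replicates of at least 80%, whatever share of replicates individually reach that level; inactive = mean lysis activity below 80%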
#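 Material – log-phase Cryptococcus neoformans yeast cells · Input – 5 × 10^6 yeast cells/mL · Medium – fresh YPD growth medium · Doses – single compound concentration per well · Timing – static 4 h at 37 °C with compound, 1 h detection · Detection – adenylate kinase release luminescence · Read-out – signal increase indicating cell lysis · Control set – Clomiphene as positive lysis control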
# FGF22 binding = FGF22 (human) thermal shift binding. 340,000 tested, 1.5% active. AID 651658. activity (Tm shift, normalised), % at 9.99 µM. recombinant FGF22 thermal shift, SYPRO orange fluorescence; percent of sucrose octasulfate shift, DMSO zero;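 active = mean Tm shift, scaled 0 neutral to 100 positive control, at about 1.3% or above, every replicate too, limit read from the data; inconclusive = no clear call, values can overlap the other calls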
# Target sequence (Q9HCT0 whole entry, looked up): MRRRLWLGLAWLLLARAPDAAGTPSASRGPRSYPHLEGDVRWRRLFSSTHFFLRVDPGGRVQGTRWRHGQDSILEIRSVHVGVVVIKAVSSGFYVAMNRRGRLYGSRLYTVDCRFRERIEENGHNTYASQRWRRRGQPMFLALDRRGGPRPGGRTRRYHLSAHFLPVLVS
# Numbers stand for hits; i = inactive; ? = inconclusive; nt = not tested or not shown; ! = not confirmed by another sample; [ ] = dose if it differs, or a comment.
SMILES,PGC1a acetyl inh,ERAP1 inh,HIV Env fusion,rRNA inh HTS,Cneo AK release,FGF22 binding
CO[C@H]1CN(C)C(=O)c2cc(NC(C)=O)ccc2OC[C@@H](C)N(C(=O)CC2CC2)C[C@H]1C,i,i,i,i,i,i
COc1ccc(CN(C)C(=O)c2ccc(OCC(=O)Nc3cccc(C(F)(F)F)c3)c(OC)c2)c(OC)c1,i,i,75.7,i,i,i
Cc1c(C(=O)Nc2cccc(C(F)(F)F)c2)oc2ccc(S(=O)(=O)N3CCOCC3)cc12,i,i,nt,i,i,i
O=C(O)c1cccc(Nc2nc(C(F)(F)F)nc3ccccc23)c1,i,i,i,i,nt,2.0
C[C@H](CO)N1C[C@H](C)[C@H](CN(C)Cc2cccc(F)c2)OCc2ccccc2-c2ccccc2C1=O,i,nt,74.7[16.7 µM],i,nt,nt
COc1ccccc1-c1ccc(/C=C2/C=C(CC(C)C)OC2=O)o1,nt,nt,nt,nt,i,nt
CCC(C(=O)Nc1ccccc1N1CCCC1)c1ccccc1 (stereo unspecified),nt,i,i,i,i,i
COc1ccc(CC(=O)NNC(=O)c2ccc(Br)s2)cc1OC,i,i,i,i,i,43
COC(=O)c1ccc(NC(=S)NN2CCCCC2c2cccnc2)cc1 (stereo unspecified),i,i,i,-27,i,i
COc1cc(/C=C2\S/C(=N/S(=O)(=O)c3ccccc3)NC2=O)c([N+](=O)[O-])cc1OC,i,nt,i,nt,i,nt
COc1ccc(OC)c(C(=O)/C=C/c2ccccc2C(F)(F)F)c1,46,nt,i,nt,i,nt
O=C(Nc1ccc(S(=O)(=O)N2CCCCCC2)cc1)c1[nH]ncc1[N+](=O)[O-],nt,i,i,-40.0,i,i
CN(Cc1nc(-c2cnccn2)no1)C1CC(C)(C)NC(C)(C)C1,nt,i,i,i,nt,43
O=C(CC1C(=O)NCCN1Cc1ccc(-c2ccccc2)cc1)NCCc1ccccn1 (stereo unspecified),i,i,i,i,nt,i
COc1ccc(-c2nc(-c3ccccn3)no2)cc1,nt,i,62,i,nt,i
CN(Cc1nc(-c2cnccn2)no1)CC1(c2ccccc2)CC1(C)C (stereo unspecified),i,i,i,i,i,i
COc1ccc(OCCSc2nc(C)c(Cc3ccccc3)c(=O)[nH]2)cc1,i,i,i,i,nt,i
CCCCCCCCCCCCCCCC[N+](C)(C)Cc1ccc(F)cc1,nt,95.9,i,i,nt,i
Cc1nc2ccccc2cc1OCc1ccc(Cl)cc1,i,nt,i,nt,i,nt
CC(C)C[C@@H](COCc1cccc(Cl)c1)N1CCN(C(=O)c2ccc(C(F)(F)F)cc2)CCC1=O,nt,nt,56.8,i,nt,i
COc1ccc(/C=C2\SC(=O)N(CCCC(=O)Nc3cc(Cl)ccc3C(=O)O)C2=O)cc1,nt,i,61,nt,nt,nt
C[C@@H]1CCCCO[C@@H](CN(C)Cc2ccc(C(F)(F)F)cc2)[C@@H](C)CN([C@H](C)CO)C(=O)c2cc(NC(=O)Nc3ccc(C(F)(F)F)cc3)ccc2O1,i,nt,i,i,i,i
Cc1cccc(-c2cc3nc4c(c(N5CCC6(CC5)OCCO6)n3n2)CCCC4)c1,i,i,nt,i,i,i
C=CCn1c(C)nnc1SCC(=O)NC1CC1,?,i,61.8,i,i,i
C[C@H]1CCCCO[C@@H](CN(C)Cc2ccncc2)[C@@H](C)CN([C@@H](C)CO)C(=O)c2cc(NC(=O)Nc3ccccc3)ccc2O1,i,i,57.8[16.7 µM],i,99.5,nt
SMILES,PGC1a acetyl inh,ERAP1 inh,HIV Env fusion,rRNA inh HTS,Cneo AK release,FGF22 binding
CN(C)c1ccc(NC(=O)CN2CCN(S(=O)(=O)c3cc(Cl)ccc3Cl)CC2)cc1,i,nt,nt,nt,i,nt
O=C(CSc1nnc(-c2ccco2)n1-c1ccccc1)Nc1c(Cl)cc(Cl)cc1C(=O)O,52,i,i,i,i,i
CCN(CC)S(=O)(=O)c1ccc(C(=O)NCC(c2ccc(OC)cc2)N2CCOCC2)cc1 (stereo unspecified),nt,i,i,i,nt,i
CC1(C)Cc2ccccc2C(/C(=N\Nc2cccc(Cl)c2)C(N)=O)=N1,nt,nt,82.3,nt,nt,nt
CN(c1ccccc1)S(=O)(=O)c1ccc(Cl)c(C(=O)OCC(=O)c2c(N)n(C)c(=O)n(C)c2=O)c1,i,i,i,-21,i,i
COc1ccc(C(=O)Nc2cc(-c3nn4c(C)nnc4s3)ccc2C)cc1,i,i,i,i,i,i
O=C(NNC(=O)NC1CCCCC1)NC1CCCCC1,nt,i,i,i,nt,i
COC(=O)N(C)C[C@H]1OCc2cn(nn2)CCCC(=O)N([C@@H](C)CO)C[C@@H]1C,i,i,i,i,84!,i
NC(=O)COC(=O)/C=C/c1cccc(Br)c1,i,i,i,i,nt,43
Cc1cccc(N(C(=O)c2csnn2)C(C(=O)NCc2ccccc2)c2ccc(C)o2)c1 (stereo unspecified),i,i,i,i,i,i
O=C(NCCc1ccccc1)c1[nH]c(C(F)(F)F)nc1-c1ccccc1,i,i,i,i,i,i
NS(=O)(=O)c1cccc(NC(=O)c2cccc(-c3ccc(O)cc3)c2)c1,i,i,i,-26,i,i
COc1ccc(NC(=O)Nc2ccc3c(c2)C(=O)N([C@H](C)CO)C[C@H](C)[C@H](CN(C)Cc2ccccc2)OCCCC[C@H](C)O3)cc1,i,i,73.9[16.7 µM],i,i,i
C[C@@H]1CN([C@H](C)CO)C(=O)c2cc(NS(=O)(=O)c3ccc(Cl)cc3)ccc2O[C@H]1CN(C)Cc1ccc(C(=O)O)cc1,i,i,nt,i,i,i
O=C(Nc1ccc(-c2ccccc2)cc1)c1ccco1,i,41,i,i,i,i
CCSc1nnc(-c2ccccc2NC(C)=O)c(=O)[nH]1,i,nt,i,nt,nt,nt
O=C(OCc1cccc(F)c1)c1ccc2c(=O)n3c(nc2c1)CCC3,i,i,i,-24.1,nt,i
Cc1ccc(-n2cccc2/C=C2/C(=N)N3C(=NC2=O)SN=C3S(C)(=O)=O)cc1Cl,i,nt,i,nt,i,nt
CCCC(=O)Nc1ccc2c(c1)OC[C@H](C)N(Cc1ccncc1)C[C@H](C)[C@H](OC)CN(C)C2=O,i,i,63.5[16.7 µM],i,i,i
CN(C)C(=O)[C@H]1[C@H](CO)[C@H]2Cn3c(ccc(C4=CCCC4)c3=O)[C@@H]1N2Cc1cccnc1,i,i,nt,i,i,i
Cc1c(C(=O)Nc2ccc(S(=O)(=O)Nc3ncccn3)cc2)oc2ccccc12,i,i,i,i,i,i
COc1ccc2nc3cc([N+](=O)[O-])ccc3c(NNc3ccc([N+](=O)[O-])cc3)c2c1,i,i,i,-18.5,nt,i
CCS(=O)(=O)Nc1ccc2c(c1)C(=O)N(C)C[C@H](OC)[C@@H](C)CN(Cc1ccccn1)[C@@H](C)CO2,i,i,i,i,i,i
CC1(C)CC(=O)C(=CN2CCN(C(=O)c3ccco3)CC2)C(=O)C1,i,i,nt,i,nt,i
O=C(NNC(=O)c1cc(-c2ccccc2)nc2ccccc12)c1csc(N2CCOCC2)n1,nt,i,i,-37,nt,i
